Measurements: ChEMBL document CHEMBL2375324 (Bioorg Med Chem, 2013)

Columns and labels:
[1] = target: Bcr/Abl fusion protein (Homo sapiens, UniProt P00519); assay: Inhibition of Bcr-Abl kinase (unknown origin) after 30 mins by HTRF assay; assay type: protein assay
[2] = tested on: K562; assay: Antiproliferative activity against human K562 cells after 48 hrs by MTT assay; assay type: functional, cell-based; settings: K562, 48 h
Method in brief: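 Exponentially growing K562 cells were seeded at 1 × 10⁴ cells/well and preincubated 24 h at 37 °C. They were then exposed to the compounds at various concentrations for 48 h. MTT (5 mg/mL solution) was added for 4 h at 37 °C, the supernatant was removed, and formazan was dissolved in DMSO. Absorbance was read at 490 nm, and IC₅₀ is reported in µM.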

Chain of Bcr/Abl fusion protein (P00519 whole entry, the tested form may be a part): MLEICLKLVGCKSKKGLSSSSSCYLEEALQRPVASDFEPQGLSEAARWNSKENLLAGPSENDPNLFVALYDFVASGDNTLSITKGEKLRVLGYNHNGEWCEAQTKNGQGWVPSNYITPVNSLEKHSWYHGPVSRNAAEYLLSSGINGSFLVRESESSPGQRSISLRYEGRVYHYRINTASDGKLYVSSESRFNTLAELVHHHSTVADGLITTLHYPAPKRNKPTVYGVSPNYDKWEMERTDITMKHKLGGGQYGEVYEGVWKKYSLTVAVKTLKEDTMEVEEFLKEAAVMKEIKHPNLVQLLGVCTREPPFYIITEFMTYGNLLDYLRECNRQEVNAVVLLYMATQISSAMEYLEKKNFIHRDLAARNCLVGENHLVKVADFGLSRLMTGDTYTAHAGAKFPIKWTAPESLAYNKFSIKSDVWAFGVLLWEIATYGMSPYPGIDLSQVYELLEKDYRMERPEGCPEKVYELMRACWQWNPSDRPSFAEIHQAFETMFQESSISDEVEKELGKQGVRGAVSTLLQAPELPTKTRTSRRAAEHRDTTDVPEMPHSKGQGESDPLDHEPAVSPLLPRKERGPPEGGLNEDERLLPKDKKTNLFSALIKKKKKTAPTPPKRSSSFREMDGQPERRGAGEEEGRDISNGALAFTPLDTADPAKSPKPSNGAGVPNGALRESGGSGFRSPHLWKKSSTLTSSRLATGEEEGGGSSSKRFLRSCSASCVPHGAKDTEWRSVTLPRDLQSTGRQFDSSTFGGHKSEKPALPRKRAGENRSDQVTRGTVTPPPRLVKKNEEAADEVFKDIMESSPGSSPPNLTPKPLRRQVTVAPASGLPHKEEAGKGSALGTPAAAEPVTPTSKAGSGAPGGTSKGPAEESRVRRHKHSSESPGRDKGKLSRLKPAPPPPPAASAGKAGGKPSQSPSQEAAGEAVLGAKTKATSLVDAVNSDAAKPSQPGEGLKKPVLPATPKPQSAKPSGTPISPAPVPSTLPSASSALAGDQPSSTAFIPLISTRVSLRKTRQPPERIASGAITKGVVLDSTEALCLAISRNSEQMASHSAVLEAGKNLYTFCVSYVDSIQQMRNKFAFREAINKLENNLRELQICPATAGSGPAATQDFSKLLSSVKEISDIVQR
Chain of Bcr/Abl fusion protein (P11274 whole entry, further chain, the tested form may be a part): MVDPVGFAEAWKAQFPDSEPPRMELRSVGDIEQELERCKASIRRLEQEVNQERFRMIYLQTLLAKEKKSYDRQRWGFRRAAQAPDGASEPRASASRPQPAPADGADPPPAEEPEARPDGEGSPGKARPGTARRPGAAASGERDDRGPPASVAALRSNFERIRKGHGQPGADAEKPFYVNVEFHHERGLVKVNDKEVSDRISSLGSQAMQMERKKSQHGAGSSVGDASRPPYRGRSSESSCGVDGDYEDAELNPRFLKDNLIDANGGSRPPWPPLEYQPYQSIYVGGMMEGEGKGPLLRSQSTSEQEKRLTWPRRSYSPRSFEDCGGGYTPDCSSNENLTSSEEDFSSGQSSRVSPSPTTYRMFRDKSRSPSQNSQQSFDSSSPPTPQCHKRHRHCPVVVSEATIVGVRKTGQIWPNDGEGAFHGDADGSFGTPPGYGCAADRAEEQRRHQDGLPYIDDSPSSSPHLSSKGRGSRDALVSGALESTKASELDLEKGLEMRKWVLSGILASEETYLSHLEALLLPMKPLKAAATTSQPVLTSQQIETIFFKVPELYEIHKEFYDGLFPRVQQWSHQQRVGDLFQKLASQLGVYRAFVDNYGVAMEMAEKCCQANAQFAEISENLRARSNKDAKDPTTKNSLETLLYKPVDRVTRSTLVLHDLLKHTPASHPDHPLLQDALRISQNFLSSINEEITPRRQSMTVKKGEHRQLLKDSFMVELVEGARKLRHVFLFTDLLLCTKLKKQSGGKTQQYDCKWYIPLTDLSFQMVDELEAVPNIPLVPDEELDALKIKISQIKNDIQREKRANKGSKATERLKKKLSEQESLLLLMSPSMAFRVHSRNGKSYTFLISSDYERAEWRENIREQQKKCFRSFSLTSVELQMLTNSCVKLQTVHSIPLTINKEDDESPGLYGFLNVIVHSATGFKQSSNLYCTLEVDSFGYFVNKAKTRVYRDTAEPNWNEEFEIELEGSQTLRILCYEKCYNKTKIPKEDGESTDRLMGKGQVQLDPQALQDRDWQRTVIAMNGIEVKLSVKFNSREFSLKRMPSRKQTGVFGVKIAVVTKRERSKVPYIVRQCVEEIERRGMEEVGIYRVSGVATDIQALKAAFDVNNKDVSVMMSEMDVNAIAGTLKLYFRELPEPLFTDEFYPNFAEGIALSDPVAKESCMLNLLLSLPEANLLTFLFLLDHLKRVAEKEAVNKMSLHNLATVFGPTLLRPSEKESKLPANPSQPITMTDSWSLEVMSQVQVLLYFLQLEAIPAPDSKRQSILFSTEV

SMILES | IC50 [1] | IC50 [2]
COc1ccc(C(=O)Nc2cccc(C(F)(F)F)c2)cc1Nc1nccc(-c2cccnc2)n1 | 4130 nM | 
COc1ccc(C(=O)Nc2cc(C(F)(F)F)cc(C(F)(F)F)c2)cc1Nc1nccc(-c2cccnc2)n1 |  | 4840 nM
COc1ccc(C(=O)Nc2cc(Br)cc(C(F)(F)F)c2)cc1Nc1nccc(-c2cccnc2)n1 |  | 215000 nM
COc1ccc(C(=O)Nc2cccc(C(C)=O)c2)cc1Nc1nccc(-c2cccnc2)n1 |  | 237000 nM
COc1cccc(NC(=O)c2ccc(OC)c(Nc3nccc(-c4cccnc4)n3)c2)c1 |  | 93100 nM
COc1ccc(C(=O)Nc2ccncc2)cc1Nc1nccc(-c2cccnc2)n1 | 2750 nM | 94500 nM
COc1ccc(C(=O)Nc2nccs2)cc1Nc1nccc(-c2cccnc2)n1 | 294 nM | 
COc1ccc(C(=O)Nc2ccc(OCCN3CCCC3)cc2)cc1Nc1nccc(-c2cccnc2)n1 | 350 nM | 38600 nM
COc1ccc(C(=O)Nc2ccc(OCCN3CCCCC3)cc2)cc1Nc1nccc(-c2cccnc2)n1 | 1110 nM | 5150 nM
Cc1cn(-c2cc(NC(=O)c3ccc(C)c(Nc4nccc(-c5cccnc5)n4)c3)cc(C(F)(F)F)c2)cn1 [NILOTINIB] |  | 89100 nM

More lines, in order of falling IC50 [1], values ahead:

IC50 [1] | IC50 [2] | SMILES
63.3 nM |  | COc1ccc(C(=O)Nc2ccc(OCCN3CCOCC3)cc2)cc1Nc1nccc(-c2cccnc2)n1
34.8 nM | 237000 nM | COc1ccc(C(=O)Nc2cccc(Cl)c2)cc1Nc1nccc(-c2cccnc2)n1
6.34 nM |  | COc1ccc(C(=O)Nc2ccc(OCCCN3CCOCC3)cc2)cc1Nc1nccc(-c2cccnc2)n1
4.79 nM |  | COc1ccc(C(=O)Nc2ccc(Br)cc2)cc1Nc1nccc(-c2cccnc2)n1
4.73 nM |  | COc1ccc(C(=O)Nc2ccc(F)c(Cl)c2)cc1Nc1nccc(-c2cccnc2)n1
3.78 nM |  | COc1ccc(C(=O)Nc2ncccn2)cc1Nc1nccc(-c2cccnc2)n1
3.21 nM |  | COc1ccc(C(=O)Nc2cccc(F)c2)cc1Nc1nccc(-c2cccnc2)n1
2.34 nM |  | COc1ccc(C(=O)Nc2ccc(OCCN(C)C)cc2)cc1Nc1nccc(-c2cccnc2)n1
1.48 nM |  | CCN(CC)CCOc1ccc(NC(=O)c2ccc(OC)c(Nc3nccc(-c4cccnc4)n3)c2)cc1
0.52 nM | 38500 nM | COc1ccc(C(=O)Nc2ccc(OCCCN(C)C)cc2)cc1Nc1nccc(-c2cccnc2)n1
